Results on 98 compounds are retold here after ChEMBL document CHEMBL4513216, “Probing the Open Global Health Chemical Diversity Library for Multistage-Active Starting Points for Next-Generation Antimalarials” (ACS Infect Dis, 2020).

Structures are written as SMILES.

The data set can be described thus: Toxicity liver stage against HepG2, at 10uM. The format is cell-based. Further details: test concentration 10 uM, cell line HepG2-A16-CD81EGFP. Conditions: human, HepG2-A16-CD81EGFP cells; read-out: INHIBITION
The procedure, abridged:
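Uninfected HepG2-A16-CD81EGFP cells, 3 × 10^3 per well, 1536-well, plated on prespotted compound at 10 μM final, parasite-free screening media added to match infected plates; puromycin 10 μM positive, DMSO 0.5% negative; run in parallel with 48 h PbLuc assay at 37 °C, 5% CO2; viability by CellTiter-Glo luminescence, normalized to controls.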
For `CCCSc1ncc(CN2CCN(C)C(=O)C2C)cn1` (stereo not drawn), the cytotoxicity at 10 µM came out at 7.75%. With `Cc1cc(C)n(-c2cncc(N3CCC(C(=O)N(C)C)CC3)n2)n1` the figure was -16%; with `CCCC(O)CN1CCC(=O)N(CC2CC2)Cc2cc3c(cc21)OCO3` (stereo not drawn), -1.89%. Turning to `COCC(=O)Nc1cc(Br)cnc1OCC(F)(F)F`, the cytotoxicity at 10 µM is -5.6%. With `O=C(c1ccc(Cl)cc1)N1CCCn2nnc(Cn3cccn3)c2C1` the figure was -10.3%; with `COC(=O)N1CCN2C[C@H](CO)[C@@H](c3ccccc3)[C@H]2C1`, 6.12%; with `Cc1ccc(C(=O)NCCCNS(C)(=O)=O)c(=O)[nH]1`, -15.3%. With `N#Cc1cccc(CN2CC[C@@H]3CN(c4ncccn4)CCO[C@@H]3C2)c1` the figure was -6.51%. With `COCCOCCNC(=O)c1ccc(N2CCC(C)=N2)cc1` the figure was 7.42%; with `CCN(C(C)=O)C(c1cccnc1)c1cc(C)cc(C)c1` (stereo not drawn), 6.72%. Consider `Cc1noc(C)c1CN1CCCC2(CCN(C(=O)C3CC3)C2)C1` (stereo not drawn), for which the cytotoxicity at 10 µM came to 2%.

As to `O=C(CCCN1CCCCC1)N1CCC(c2nnc[nH]2)CC1`, the cytotoxicity at 10 µM was -7.92%. With `CCCNC(=O)c1cc2c(s1)CCN2c1ncccn1` the figure was -105%. With `Cc1nnc(NCC(c2ccco2)N2CCCC2)c(C#N)c1C` (stereo not drawn) the figure was -3.04%. Then `COc1ccc(CC(=O)N2CCC(Nc3ccc(C)nn3)CC2)cc1`, with -5.34%; and `Cc1ccc(S(=O)(=O)Nc2cccnc2O)cc1C`, with 3.33%. As to `Cc1nc[nH]c1-c1c(-c2ccccc2)ncn1C1CCNC1` (stereo not drawn), the cytotoxicity at 10 µM was -52.4%. In the case of `CCn1ccc(C(=O)N2CCOC(c3nc(-c4cccs4)no3)C2)n1` (stereo not drawn), the cytotoxicity at 10 µM is 10.9%. With `O=C(c1cccc(Cl)c1Cl)N1CCN(CC(O)Cn2cccn2)CC1` (stereo not drawn) the figure was -14.3%. Then `CC(C#N)CN(C)C(=O)CCNC(=O)OC(C)(C)C` (stereo not drawn), with 4.94%; and `Cn1cc(CN2CCc3ccc(=O)n(Cc4ccncc4)c3CC2)cn1`, with 3.97%; and `Cn1cnc(CNC(=O)c2ccccc2-n2cc(CN)cn2)c1`, with -16.9%. With `Cn1cc(C(=O)NCc2cncc3c2CCN(CC2CC2)C3)cn1` the figure was -103%; with `CCN(CCCNc1ncnc2cc(F)c(F)cc12)S(C)(=O)=O`, 37.7%; with `O=C1CCCN1CC1CN(C(=O)CC2CCCC2)Cc2nccn2C1` (stereo not drawn), 1.47%.

As for `CCc1nc(CCNC(=O)Nc2cc(C(N)=O)ccc2OC)cs1`, the cytotoxicity at 10 µM worked out at 1.43%. With `Cc1cc(=O)n(C)cc1NC(=O)Cc1cccc(Cl)c1` the figure was -12.8%; with `CC(C)(C)OC(=O)NCCC(=O)N(CCC#N)Cc1ccco1`, 3.12%; with `Cc1cccc2[nH]cc(CC(=O)N3CCC(Nc4cccnn4)CC3)c12`, -8.45%. Then `CN(C)CC(O)Cn1cc(NCc2ccc(Br)cc2)cn1` (stereo not drawn), with 7.48%; and `COc1ccc(C(=O)NC(CC(=O)O)c2cccs2)c(OC)c1` (stereo not drawn), with -0.463%. On to `CC(C)c1noc(CCCC(=O)NC2CCS(=O)(=O)C2)n1` (stereo not drawn), for which the cytotoxicity at 10 µM worked out at 4.67%.

Consider `CCN(CC)C1CCN(C(=O)c2cc3cc(C)cc(C)c3nc2C)CC1`, for which the cytotoxicity at 10 µM stood at 0.199%.

Take `CN(CC1CCOC1)c1ncc(Br)cn1` (stereo not drawn): the cytotoxicity at 10 µM is 4.23%. As to `CCCS(=O)(=O)N1CCC2(CCC(=O)N(CCc3ccccc3)C2)CC1`, the cytotoxicity at 10 µM was 6.84%. With `CNC(=O)CN1CC[C@H]2CN(C(=O)c3cc[nH]n3)C[C@H]2C1`, the cytotoxicity at 10 µM worked out at 0.53%. Consider `c1cncc(N2CCC(c3ccncc3)CC2)c1`, for which the cytotoxicity at 10 µM is 2.59%. Then `CNC(=O)C1CN(C(C)C)CCN1c1ncccn1` (stereo not drawn), with 1.22%. With `COCCCC1CCCN(C(=O)CCc2cc(O)no2)C1` (stereo not drawn) the figure was 8.41%; with `CC(NCc1nnc2n1CCCC2)c1nc(-c2cccs2)no1` (stereo not drawn), -39.5%. Then `CN(Cc1ccco1)Cc1cnc2n1CCN(S(C)(=O)=O)CC2`, with -2.75%. Consider `Cc1nc(CN2CCCC(NCc3ccsc3)C2)no1` (stereo not drawn), for which the cytotoxicity at 10 µM is 0.504%. Then `CN1CCCC(c2ccc(N3CCOCC3)cn2)C1` (stereo not drawn), with -6.47%; and `COc1ccccc1S(=O)(=O)Nc1cnc(O)cc1C`, with -13.2%; and `CN1CCN(c2ncc(CNCCCc3cccc(F)c3)cn2)CC1`, with -13.2%. Then `CN(C)Cc1cc(C2CCCCN2S(=O)(=O)c2cccc(Cl)c2)nn1C` (stereo not drawn), with -8.63%; and `COc1ccc(-c2nc(CN3CCc4cncnc4C3)no2)cc1`, with -3.92%; and `CN(C)c1ncc(NS(=O)(=O)c2ccc(OC(F)(F)F)cc2)cn1`, with 11.9%. As to `Cc1ccc(OCC(O)CN(C)CC(=O)Nc2cc(C)on2)c(C)c1` (stereo not drawn), the cytotoxicity at 10 µM was -17.3%. With `Cc1ncc2c(n1)CN(CC(=O)Nc1cccnc1)CC2` the figure was 0.66%; with `COCC(=O)N1CCC(Oc2cccc(C)c2)CC1`, -4.25%.

`COCc1noc(CNc2nc(C3CCCC3)nc3c2CCNCC3)n1`: the cytotoxicity at 10 µM came out at 0.0228%.

For `CC(C)NCc1cccnc1N1CCN(c2ccccn2)CC1`, the cytotoxicity at 10 µM was -3.85%. With `CCCSCC(=O)N1C[C@@H](NC(C)=O)[C@H](c2ccc(OC)cc2)C1` the figure was 7.41%. Then `O=C(c1cnc2ccccc2c1)N1CCC2(CCN2c2ncccn2)C1` (stereo not drawn), with -122%; and `O=C(NCC1(O)CCOC1)c1ccccc1Cl` (stereo not drawn), with -40.3%; and `Cc1cc(C(=O)N2C[C@@H](CN3CCOCC3)C[C@H](CO)C2)nc(C)n1`, with 3.63%. `Cc1ncsc1CN1CC[C@H]2OCC[C@@]2(C(=O)N2CCOCC2)C1`: the cytotoxicity at 10 µM was 6.91%. With `O=c1oc(-c2ccc(F)cc2)nn1CC1CCOC1` (stereo not drawn) the figure was 5.53%; with `N#Cc1cccc(CN2C(=O)c3ccccc3CS2(=O)=O)c1`, -2.14%; with `Cc1noc(C2CCC3(CCN(C(=O)c4ccn(C)n4)CC3)O2)n1` (stereo not drawn), 7.57%. With `Cc1nc(C(C)NCc2cc(O)c3cccc(F)c3n2)cs1` (stereo not drawn) the figure was 8.33%; with `COCC1CN(Cc2ccncc2)Cc2nn(CC3CC3)cc21` (stereo not drawn), -73.7%. With `CC(CNCc1ccc2c(c1)n(C)c(=O)n2C)Oc1ccccn1` (stereo not drawn) the figure was 6.27%; with `CN(C)Cc1cc(=O)n2c(n1)CN(C(=O)Cc1ccsc1)CCC2`, -4.43%; with `O=C(NCC1CC1)C1CCC2(CCN(C(=O)c3ccco3)CC2)O1` (stereo not drawn), 5.91%. Regarding `Cc1cc(C)n(-c2ccc(C(=O)N3CCCC3c3cnn(C)c3)cc2)n1` (stereo not drawn), the cytotoxicity at 10 µM was -7.41%. For the compound `CC(=O)N1CCO[C@@H]2CN(S(=O)(=O)c3cccs3)CC[C@@H]2C1`, the cytotoxicity at 10 µM is 7.66%. In the case of `CN(C)S(=O)(=O)c1cccc(NC(=O)Cc2ccon2)c1`, the cytotoxicity at 10 µM came out at 9.48%. Then `CNC(=O)c1cnc2n1CCN(Cc1cccnc1)C2`, with 8.88%; and `CCOCC1CN(C(=O)c2cscn2)Cc2cnn(CC3CC3)c21` (stereo not drawn), with -69.4%.

In the case of `CCC(C(=O)N(C)C)n1ccc2ncccc2c1=O` (stereo not drawn), the cytotoxicity at 10 µM was 3.63%. With `Cc1nc2ncnn2c2ccn(-c3cccnc3O)c(=O)c12` the figure was 15.9%; with `COc1c(C2CCCN2C(=O)c2ccc(C#N)cc2)c(C)nn1C` (stereo not drawn), -1.72%. As for `CC(Cn1cccn1)NC(=O)NCCCN1CCCCCC1=O` (stereo not drawn), the cytotoxicity at 10 µM turned out to be 12.3%.

With `CCCn1ccnc1CN1CCC(O)(CN2CCCCC2)C1` (stereo not drawn), the cytotoxicity at 10 µM is -6.12%. With `O=C1CCc2cc(NC(=O)N3CCCN(Cc4cccs4)CC3)ccc21`, the cytotoxicity at 10 µM was -11.1%. Then `CC(C)OCCC(=O)NCCC(=O)N1CCN(c2ccccn2)CC1`, with 2.56%; and `CSCCN(C)Cc1ccc(F)cc1C#N`, with 4.81%; and `O=C(c1n[nH]c2c1CCN(Cc1nccs1)C2)N1CCCC1`, with -10.7%.

With `Cc1cnc(N2C[C@H]3CN(Cc4csc(C)n4)C(=O)[C@H]3C2)nc1`, the cytotoxicity at 10 µM turned out to be 12%. For the compound `CN(Cc1nnc(-c2ccco2)o1)Cc1nc2c(s1)CCCC2`, the cytotoxicity at 10 µM was determined as 1.13%. Then `Cc1ccsc1CNC(=O)c1ccc(N2CCNC2=O)cc1`, with 1.79%; and `O=C(c1ccc2c(c1)COC2)N1CCN(CCO)CC1`, with -16.5%.

Regarding `CN(Cc1ccccc1F)C(=O)COC(=O)c1cc(Cl)c[nH]1`, the cytotoxicity at 10 µM is 12.4%. As for `Cc1ccc(N2CCC3(CN(CCO)CCC3(F)F)C2)nn1` (stereo not drawn), the cytotoxicity at 10 µM was found to be 7.28%. For the compound `Cc1ncc(CNC(=O)CCc2cccc(F)c2)c(C2CCCN2C)n1` (stereo not drawn), the cytotoxicity at 10 µM is -6.82%. Then `COc1ncccc1C(=O)N1CCCC1c1c(C)n[nH]c1C` (stereo not drawn), with 10.7%; and `C[C@@H]1CN(c2ccc3c(Cl)ccnc3c2F)CC(C(N)=O)O1` (stereo partly drawn), with 4.11%.

For the compound `CCCS(=O)(=O)NCCc1ncc(CC)s1`, the cytotoxicity at 10 µM is -1.56%. Then `CCN1CCN(Cc2c(C3CCCC3)[nH]c3ncccc23)CC1`, with 13.1%; and `Clc1ccc(CN(CCN2CCOCC2)Cc2cccnc2)cc1Cl`, with -9.96%. With `O=C(c1cnc2c(c1)CCC2)N1CCCC(CO)(CC2CC2)C1` (stereo not drawn) the figure was -42.1%; with `O=C(C1CCOCC1)N1CCO[C@H]2[C@H](OCC3CC3)CC[C@@H]21`, 2.61%; with `COc1ccc(C(=O)NCc2cc(N3CCOCC3)ncn2)o1`, 4.39%. Then `CCN(CC)CC(=O)N1CCN(CCc2ccncc2)CC1`, with -44.7%; and `COc1cc(I)c(Cl)cc1C(=O)N(C)CC(C)(C)O`, with 11.4%. Take `CC(=O)NCC(=O)N1CCN(Cc2cccnc2)c2ncccc2C1`: the cytotoxicity at 10 µM was -114%.
